Experimental data from different studies.
CSF1R: Macrophage colony-stimulating factor 1 receptor (CSF1R, Homo sapiens, UniProt P07333)
CSF1R autoinhibited: Macrophage colony-stimulating factor 1 receptor, autoinhibited (CSF1R, Homo sapiens, UniProt P07333)

Compound | target | effect on | action | technique | concentration | measurement | result
COc1ccc2[nH]c3c4[nH]c5ccc(OC)cc5c4c4c(c3c2c1)C(=O)NC4=O | CSF1R | binding |  | competition with immobilised ligand | 1 µM | remaining binding | 58%
CCCCC(=O)Nc1ccc(-c2ccc3ncn(CCC)c(=O)c3c2)cn1 | CSF1R | binding |  | competition with immobilised ligand | 0.5 µM | remaining binding | 88%
C=CC(=O)N1CCC([C@@H]2CCNc3c(C(N)=O)c(-c4ccc(Oc5ccccc5)cc4)nn32)CC1 | CSF1R autoinhibited | cell-free assay |  |  | 1 µM | inhibition | 0%
C#Cc1cnc(Nc2ccnc(CO)c2)nc1Nc1ccccc1S(C)(=O)=NC#N (centres unmarked) | CSF1R | cell-free assay |  |  | 1 µM | remaining signal | 53%
C1=C/COCc2cc(ccc2OCCN2CCCC2)Nc2nccc(n2)-c2cccc(c2)COC/1 | CSF1R autoinhibited | binding |  |  | 0.1 µM | remaining binding | 53%
CC#CC(=O)N1CCC[C@H]1c1nc(-c2ccc(C(=O)Nc3ccccn3)cc2)c2c(N)nccn12 | CSF1R | enzyme activity | inhibitor |  | 1 µM | inhibition | 0%
Cc1ccc(NC(=O)c2ccnc(C(F)(F)F)c2)cc1-c1cc(OCCO)nc(N2CCOCC2)c1 | CSF1R autoinhibited | binding |  | competition with immobilised ligand | 1 µM | remaining binding | 87%
N#Cc1ccc(NC(=O)Nc2ccccc2)cc1 | CSF1R | cell-free assay |  | competition with immobilised ligand | 25 µM | remaining binding | 61%
